Reference: the EternaBench riboswitch data

Tested on: MS2 coat protein
Assay: apparent Kd, MS2 coat protein; higher = weaker binding; RNA-MaP array; FMN 200 µM where present
How it was run: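 In 100 mM Tris-HCl pH 7.5, 80 mM KCl, 4 mM MgCl2, BSA, DTT, yeast tRNA and Tween-20, SNAP-549-labelled MS2 coat protein was titrated from 0.7 or 1.5 nM, doubling to 3 µM, over designs transcribed by stalled E. coli RNA polymerase on Illumina sequencing-chip clusters. This was done first without ligand, then with ligand held constant. After green signal was normalised to red-channel RNA signal and control-cluster median Fmax, the apparent Kd was taken as the median of filtered per-cluster binding-curve fits.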

[1] = designed as: ON switch for flavin mononucleotide, no ligand
[2] = ligand present: flavin mononucleotide, designed as: ON switch for flavin mononucleotide
[3] = designed as: OFF switch for flavin mononucleotide, no ligand
[4] = ligand present: flavin mononucleotide, designed as: OFF switch for flavin mononucleotide

## AACCAACAUGAGGAUCACCCAUGUCAACCCAAGGCAGGAUAUGCGAGAAUAACAAUGGGAGCAGAAGGGCCGACCU
[1]
  apparent Kd: 0.11 µM
[2]
  apparent Kd: 0.0549 µM

## GUAAUUAAGAGAGGAUAUUGACAUGAGGAUCACCCAUGUAUUUGGGAGUGUUCACUGAAUUCUUACGAGAAGGCUUUUAAAUAC
[3]
  apparent Kd: 0.329 µM
[4]
  apparent Kd: 0.285 µM

## GCGUAUUAGGUGUAGCUAGUCAUUCAAGAAGGGUGAAGAACAUGAGGAUCACCCAUGUUGUUUUUACAGGAUAUUGAUAUACGC
[1]
  apparent Kd: 0.068 µM
[2]
  apparent Kd: 0.00852 µM

## UUACUAUCACAGAAGGGUAGAUAGUAUAUAGAUGCAGGAUAUGUGACAUGAGGAUCACCCAUGUUUCACCGACAUGAGGAUCAC
[3]
  apparent Kd: 0.0604 µM
[4]
  apparent Kd: 0.0662 µM

## AAAAAACAUGAGGAUCACCCAUGUGAGGAUAUGCGAAAAAAAAAAAAAAAAAAAAAAAGUAGAAGGCACAAAAA
[3]
  apparent Kd: 0.0485 µM
[4]
  apparent Kd: 0.173 µM

## AAGAAACAUGAGGAUCACCCAUGUGAGGAUAUGUAAAAUAAAAUAAAAUAAAUAAUAAACAGAAGGCACAAAGG
[3]
  apparent Kd: 0.068 µM
[4]
  apparent Kd: 0.0765 µM

## AGAAAGUGAGGAUAUACGAAACCAGCCUAAAUGGCUGGAAAGUAGAAGGCACAUGAGGAUCACCCAUGUAAAGA
[3]
  apparent Kd: 0.0244 µM
[4]
  apparent Kd: 0.0316 µM

## ACAGUCACAAUAACUUGUGGGCGUGAGGAUAUAUAUGGCUCGGAGCGGACAUGAGGAUCACCCAUGUAGAAGGCACGAACUAAU
[3]
  apparent Kd: 0.0061 µM
[4]
  apparent Kd: 0.00854 µM

## UUUUUAUAACAAGGAUAUACUAAACAUGAGGAUCACCCAUGUAAUAUUAUGAGUGAGAGAGAGAAGUAGAAGGUGUAUUAUUUU
[3]
  apparent Kd: 0.096 µM
[4]
  apparent Kd: 0.12 µM

## UAUUACCUAGGAUAUACAUGAGGAUCACCCAUGUCACGGGUCAACUUGUCCUACGCGUGUAGAAGGAGGGACCC
[3]
  apparent Kd: 0.021 µM
[4]
  apparent Kd: 0.0214 µM

## ACCUUACAUGAGGAUCACCCAUGUCAGGAUAUCUCGGACGGCUGAAAACCAACCGUCCAGAGAAGGGACGAGGA
[3]
  apparent Kd: 0.0131 µM
[4]
  apparent Kd: 0.0152 µM

## GGAGCACACAUUAACAUGAGGAUCACCCAUGUCAAAAGACAUGAGGAUAUGGUUCCGAAAAGGAUCCAGAAGGCAUGGUGCUCC
[1]
  apparent Kd: 0.356 µM
[2]
  apparent Kd: 0.0155 µM

## UGUCGGAGCAGAGGAUAUAUACAUGAGGAUCACCCAUGUAAAUGGAAUAGCUGGAAACAGCAAGUAUAGAAGGCUGCUCCGACA
[3]
  apparent Kd: 0.0374 µM
[4]
  apparent Kd: 0.112 µM

## CAGGAUCAAGGAUAUCAUCGACGGAACAUGAGGAUCACCCAUGUGAUUGUGCUCUCCUUGUGAGAAGGUGGCGAAU
[3]
  apparent Kd: 0.0385 µM
[4]
  apparent Kd: 0.0367 µM

## AUCCGGAGGGAGAAGGGCUAGGAGGUCCAGCUUAUGUGUGUUGCAACAUGAGGAUCACCCAUGUAGCAGGAUAUCCCUUGUAUA
[3]
  apparent Kd: 0.0512 µM
[4]
  apparent Kd: 0.214 µM

## UGGUACAUGGGAGGAUAUCAUGUGAUAACAUGAGGAUCACCCAUGUCGAUGGAGACAUCGGAGAUUGAGAAGGCCCAUGUACCU
[1]
  apparent Kd: 1.19 µM
[2]
  apparent Kd: 0.0965 µM

## ACGUAUCAUGUAGGAUAUGACCCAGGAAAUUGGUCAGAAGGACAUGAGGAUCACCCAUGUAGAGUAUGUUAGGAUGACGUAUGC
[3]
  apparent Kd: 0.115 µM
[4]
  apparent Kd: 0.165 µM

## CUAAUGUGAGGAUAUGGUGUUGAUCACAGGAAAAAGAUUCUCCAGAAGGCACAUGAGGAUCACCCAUGUAGUGA
[3]
  apparent Kd: 0.0656 µM
[4]
  apparent Kd: 0.175 µM

## CACAAAUGGCAGAAGGGACGGACGAUAGUGUAGUCAGGAUAUGCAAAUAGGUAUGGACAUGAGGAUCACCCAUGUCCGUCCUUU
[2]
  apparent Kd: 0.00527 µM

## GUAGCUAUCGGAGGAUAUUCAUAGCCGAAAGGCACAUGAGGAUCACCCAUGUGGCGAAAGCCUUGGGAGAAGGCCGAUAGCUAC
[1]
  apparent Kd: 0.27 µM
[2]
  apparent Kd: 0.0187 µM

## UUUAUGUAAGGAUAUGCGGGCGGGCGUGAAAAUGUUUGUUUGUAGAAGGUACAUGAGGAUCACCCAUGUAGUGG
[3]
  apparent Kd: 0.145 µM
[4]
  apparent Kd: 0.201 µM

## GGAUAGGACAGAGGAUAUACGUGCUAGAGAUACUAGCAAAAUUUACUCACAUGAGGAUCACCCAUGUAGAAGGCUGUCCUAUCG
[3]
  apparent Kd: 0.00509 µM
[4]
  apparent Kd: 0.0222 µM

## UUAAAUCAUGUAGGAUAUGCAUGGCGAAGCUACGCAGAAGGACAUGAGGAUCACCCAUGUGCUAGCGACUGAGUACAGUUGCAA
[3]
  apparent Kd: 0.0564 µM
[4]
  apparent Kd: 0.325 µM

## AGAUCUCAAUAAGAUCCAAUACGAACAUGAGGAUCACCCAUGUAGGAUAUGCUAGAAGUAGAGUAGCAGAAGGACAAGUACCUU
[3]
  apparent Kd: 0.0184 µM
[4]
  apparent Kd: 0.0157 µM

## UUUACAUGAGGAUCACCCAUGUAUAGAACGGUUCAUUAAAGUGAGGAUAUACAUAAUUUUAAAUUGUAGAAGGCACUGGGUACA
[1]
  apparent Kd: 0.0177 µM
[2]
  apparent Kd: 0.0192 µM

## CGAGCCGGCACUGAGGAUAUUCAUAUUUAAACAUGAGGAUCACCCAUGUAGGCCAGAAGGCCUUGGGAGAAGGCAGGUCGGCUCC
[1]
  apparent Kd: 0.379 µM
[2]
  apparent Kd: 0.0272 µM

## GUCAGCUCGUGAGGAUAUACAUGAUAGAUCGAUUAAUUAAUUAAUUUAACAUGAGGAUCACCCAUGUAGAAGGCACGAGCUGAU
[3]
  apparent Kd: 0.0572 µM
[4]
  apparent Kd: 0.0466 µM

## GAAAUUCGGGCAGGAUAUGGGUGCCGUCAAGACAUGAGGAUCACCCAUGUCCCAUGCACGAGCGCUCAGAAGGGCUCAUUGCAG
[1]
  apparent Kd: 0.0208 µM
[2]
  apparent Kd: 0.022 µM

## CUGCGGUCAGGAUAUGCAUGGCGGGACUUGCGUCGUGGCGUGGAGAAGGGACAUGAGGAUCACCCAUGUGGAGA
[3]
  apparent Kd: 0.0679 µM
[4]
  apparent Kd: 0.0423 µM

## UGGUACUAGGGAGGAUAUGGGAAGAUACAUGAGGAUCACCCAUGUUUAAGAAUGCCGAGAGGCAACUAGAAGGCCAUAGUACCU
[1]
  apparent Kd: 0.405 µM
[2]
  apparent Kd: 0.022 µM

## AAUUAGGUCACAGGAUAUACUUCAUCCAUAGAUGUAGAAGGGUGUCAGAAUAAUUUCUUACAUGAGGAUCACCCAUGUUUCCAC
[1]
  apparent Kd: 0.108 µM
[2]
  apparent Kd: 0.0481 µM

## GGAUAGUGAGGAUAUCGAUGUUAGGAGGAUGAGGUAGGAUGCGAGAAGGCACAUGAGGAUCACCCAUGUAUGGU
[3]
  apparent Kd: 0.0488 µM
[4]
  apparent Kd: 0.0388 µM

## GAUUUCGCAUGAGGAUAUGCUCCCGUUUCGGGAGCAGAAGGCAUGUCAUUAGACAUGAGGAUCACCCAUGUAGUUAAGAUUGAA
[1]
  apparent Kd: 0.378 µM
[2]
  apparent Kd: 0.0157 µM

## GAUGAGGUAGGAUAUACGAUAAUAUAGGGUAGAUAUAUAACACAUGAGGAUCACCCAUGUAGAAGGACCAGUAC
[3]
  apparent Kd: 0.0386 µM
[4]
  apparent Kd: 0.0612 µM

## CGAUCGUUGCAGAAGGUUAUAAUUUUAUCUACAUGUUUAACAUGAGGAUCACCCAUGUUUUUGAUGAAGGAUAUGCAAGGGUCG
[3]
  apparent Kd: 0.00688 µM
[4]
  apparent Kd: 0.00712 µM

## UUGUUAUAUGUAGGAUAUGCGUAUUAUUAUUAGGCAGAAGGACAUGAGGAUCACCCAUGUAUGUUGUUGUUAUAUAUUAUAUAU
[3]
  apparent Kd: 0.0284 µM
[4]
  apparent Kd: 0.0296 µM

## GUGAGAAUAGGAGGAUAUAUACAACAUGAGGAUCACCCAUGUACCCGUGUAGUAGAAGGUUUGUUUAUAUAUAAUAUUAUAUUU
[1]
  apparent Kd: 0.0202 µM
[2]
  apparent Kd: 0.0187 µM

## GCGUGGUUCUAGAAGGUGCUAGCGAUAAGCUAGCAAGGAUAUAGACAUGAGGAUCACCCAUGUCUUAGUGAAAUGGACACACGC
[4]
  apparent Kd: 0.00509 µM

## UGCACUAGAUGAGGAUAUGCACAUGAGGAUCACCCAUGUGUGUGCUGCGGUGGUGAUCUGUAAAUGCAGAAGGCAUUCGGGCGG
[3]
  apparent Kd: 0.111 µM
[4]
  apparent Kd: 0.0639 µM

## GGGUAACAUGAGGAUCACCCAUGUGAGGAUAUUCUAGGGAUGGAAGCUCGGCCGGCCAGGAGAAGGUACUAAAG
[3]
  apparent Kd: 0.044 µM
[4]
  apparent Kd: 0.048 µM

## GGUACCAUGUAGAAGGCAGAUCUGAUUCAGAUCUGAGGAUAUACAUGAGGAUCACCCAUGUAAAGGCACCGCACGAGAGUGCAA
[3]
  apparent Kd: 0.0324 µM
[4]
  apparent Kd: 0.108 µM

## AGCUGUGGCCGAGGAUAUCUAAACUCAAUAACCGAAAUAUAAUCGGACAUGAGGAUCACCCAUGUAGAGAAGGCGGUCUCAGCA
[3]
  apparent Kd: 0.0341 µM
[4]
  apparent Kd: 0.0718 µM

## UGAAAUCAUGUAGGAUAUGCAUGGCGAAGCUACGCAGAAGGACAUGAGGAUCACCCAUGUUAUAGCUACCCAGUUCGGUGGCAC
[3]
  apparent Kd: 0.046 µM
[4]
  apparent Kd: 0.137 µM

## AGUUUGCGGCAGGAUAUCCAUCCGCGGUGUGGUGGAGAAGGGCUGACAUGAGGAUCACCCAUGUGCGUCCUGUA
[3]
  apparent Kd: 0.0232 µM
[4]
  apparent Kd: 0.0325 µM

## CAGGUAGACUGAGGAUAUACAAAGACCUAGUUUAUCUAGGUCAACAUCACAUGAGGAUCACCCAUGUAGAAGGCAGUCUGCCUG
[3]
  apparent Kd: 0.0154 µM
[4]
  apparent Kd: 0.0247 µM

## AAAAGACAUGAGGAUCACCCAUGUCAGGAUAUCUUCCGUAGGCCGAAUGGCUUCCGGUGGAGAAGGGACAUCGG
[3]
  apparent Kd: 0.0507 µM
[4]
  apparent Kd: 0.104 µM

## AAGAAGUGAGGAUAUCGAAGACAAAAAAAAAAAAAGUCGAACGAGAAGGCACAUGAGGAUCACCCAUGUAAGAA
[3]
  apparent Kd: 0.0302 µM
[4]
  apparent Kd: 0.0334 µM

## UGGUGUGAAGGAUAUACAUGAGGAUCACCCAUGUAUGUGGUGUGUGUUGAGGUGGAGGGUAGAAGGUCAGGUGG
[3]
  apparent Kd: 0.0382 µM
[4]
  apparent Kd: 0.0395 µM
